Experimental data of several laboratories.
Compare with care: the assays were run in different laboratories.
Target: Homeodomain-interacting protein kinase 4 (HIPK4, Homo sapiens, UniProt Q8NE63)
One construct used (Q8NE63 1-616): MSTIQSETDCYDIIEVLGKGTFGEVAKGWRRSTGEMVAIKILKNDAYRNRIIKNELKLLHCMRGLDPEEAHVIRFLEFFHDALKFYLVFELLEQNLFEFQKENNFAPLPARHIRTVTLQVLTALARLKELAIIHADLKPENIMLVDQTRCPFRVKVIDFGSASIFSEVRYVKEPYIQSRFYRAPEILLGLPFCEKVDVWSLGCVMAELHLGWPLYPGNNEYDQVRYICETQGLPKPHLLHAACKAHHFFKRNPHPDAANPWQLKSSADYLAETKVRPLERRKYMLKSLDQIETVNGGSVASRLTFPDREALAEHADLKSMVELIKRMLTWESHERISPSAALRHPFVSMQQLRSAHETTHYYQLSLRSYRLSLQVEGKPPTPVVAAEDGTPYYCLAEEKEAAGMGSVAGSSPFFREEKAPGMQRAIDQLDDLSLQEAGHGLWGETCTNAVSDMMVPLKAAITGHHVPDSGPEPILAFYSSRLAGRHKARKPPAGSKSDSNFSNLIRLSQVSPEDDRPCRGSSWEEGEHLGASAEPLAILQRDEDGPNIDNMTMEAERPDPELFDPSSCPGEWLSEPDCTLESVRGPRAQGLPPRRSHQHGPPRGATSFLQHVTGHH

COc1ccc(COc2ccc(Cc3cnc(N)nc3N)cc2OC)cc1  remaining signal (cell-free assay; 0.5 µM): 97.7%
CO[C@@H](C)c1c(Nc2ccc([C@@H](N(C)C(=O)C3CCS(=O)(=O)CC3)C(F)(F)F)cc2)cnc2cc(Cl)nn12  remaining binding (cell-free assay, competition with immobilised ligand; 1 µM): 100%
O=C(Nc1cnn(-c2csc(C(=O)NC3COC3)c2)c1)Nc1c(F)cccc1Cl  remaining activity (enzyme activity, inhibitor; 5 µM): 111%
O=C(Nc1cnc(Oc2ccc(F)cc2)nc1)N1CCc2ncccc2[C@@H]1c1ccc(F)cc1  remaining binding (cell-free assay, competition with immobilised ligand; 1 µM): 100%
Nc1ncnc2occ(-c3ccc(NC(=O)Nc4cc(C(F)(F)F)ccc4F)cc3)c12  remaining signal (cell-free assay, inhibitor; 20 µM): 0.95%
CCCOc1ccc([C@H]2[C@H](C(=O)O)[C@@H](c3ccc4c(c3)OCO4)CN2CC(=O)Nc2c(CC)cccc2CC)cc1  remaining binding (cell-free assay, competition with immobilised ligand; 1 µM): 70%
O=C(O)c1ccc2c(c1)nc(Nc1ccc(F)c(Cl)c1)c1ncncc12  remaining activity (enzyme activity, inhibitor, radiometric; 1 µM): 6%
CC/C(=N\NC(=O)NCc1cccc(O)c1)c1ccc(O)c(C)c1O  inhibition (enzyme activity, inhibitor; 0.1 µM): 1.5%
COc1cc2c(N3CCN(C(=O)Nc4ccc(OC(C)C)cc4)CC3)ncnc2cc1OCCCN1CCCCC1  remaining signal (cell-free assay; 0.5 µM): 99.5%
COc1cc2ncnc(Nc3ccc(Oc4ccccc4)c(C)c3C)c2cc1OC  inhibition (enzyme activity, inhibitor; 1 µM): -2%
O=C(O)c1ccc2c(c1)nc(NCCc1cccc(F)c1)c1ncncc12  remaining activity (enzyme activity, inhibitor, radiometric; 1 µM): 10%
CS(=O)(=O)N1CCCC(NC(=O)[C@H](CCC2CCCCC2)NC(=O)c2ccc(CNC(=O)c3cnc4ccccn34)cc2)C1 (some centres unmarked)  remaining binding (cell-free assay, competition with immobilised ligand; 0.1 µM): 88%
N#Cc1cccc(Nc2nc3cc(C(=O)O)ccc3c3cnccc23)c1  remaining activity (enzyme activity, inhibitor, radiometric; 1 µM): 29%
Cc1ccc(NC(=O)c2ccc(CN3CCN(C)CC3)cc2)cc1Nc1nc(-c2cccnc2)cs1  remaining signal (cell-free assay; 0.5 µM): 101%
O=C(O)c1ccc2c(c1)nc(Nc1ccc3ccccc3c1)c1ccncc12  remaining activity (enzyme activity, inhibitor, radiometric; 1 µM): -10%
N#CC1(c2ccccn2)CCN(Cc2cc(C(=O)N3CCCC3)c(=O)n3ccccc23)CC1  remaining binding (cell-free assay, competition with immobilised ligand; 1 µM): 67%
O=C(O)c1ccc2c(c1)nc(Nc1cccc(F)c1)c1ncncc12  remaining activity (enzyme activity, inhibitor, radiometric; 1 µM): 52%
CNC(=O)c1cc2c(Oc3ccc(NC(=O)C4(C(=O)Nc5ccc(F)cc5)CC4)cc3)ccnc2cc1OC  inhibition (enzyme activity, inhibitor, radiometric; 1 µM): 102%
O=C(O)c1ccc2c(c1)nc(Nc1ccccc1Cl)c1ncncc12  remaining activity (enzyme activity, inhibitor, radiometric; 1 µM): -3%
CC(=O)c1c(NS(C)(=O)=O)c2cc(-c3ccc(Cl)cc3)c(-c3ccc(Cl)cc3Cl)nc2n(C)c1=O  remaining binding (cell-free assay, competition with immobilised ligand; 1 µM): 93%
